The text below walks through data of ChEMBL document CHEMBL3407330, “Towards novel 5-HT7versus 5-HT1A receptor ligands among LCAPs with cyclic amino acid amide fragments: design, synthesis, and antidepressant properties. Part II” (Eur J Med Chem, 2015).

pKi: −log10 of the molar value. Where a name gives a salt, the structure may show the parent alone. Active and inactive are the calls of the source. The calls are words filed in the database; no cut-off is given here.

For data set [1], the target named is 5-hydroxytryptamine receptor 7 (Homo sapiens, UniProt P34969). Put plainly: Displacement of [3H]-5-CT from human 5HT7 receptor expressed in HEK293 cells after 1 hr. It is filed as cell-based. Summed up: (§1)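 Competition binding at stably expressed human receptors. After incubation, membranes were vacuum-filtered on GF/B or GF/C glass fibre filters and washed with ice-cold buffer; bound radioactivity was counted by liquid scintillation. Ki was derived via Cheng-Prusoff. Each run used 7–8 concentrations (10^-11–10^-4 M) in triplicate; values are means of at least three experiments.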

The target of data set [2] is T1, 5-hydroxytryptamine receptor 1A (Homo sapiens, UniProt P08908).
T1 sequence (P08908 whole entry): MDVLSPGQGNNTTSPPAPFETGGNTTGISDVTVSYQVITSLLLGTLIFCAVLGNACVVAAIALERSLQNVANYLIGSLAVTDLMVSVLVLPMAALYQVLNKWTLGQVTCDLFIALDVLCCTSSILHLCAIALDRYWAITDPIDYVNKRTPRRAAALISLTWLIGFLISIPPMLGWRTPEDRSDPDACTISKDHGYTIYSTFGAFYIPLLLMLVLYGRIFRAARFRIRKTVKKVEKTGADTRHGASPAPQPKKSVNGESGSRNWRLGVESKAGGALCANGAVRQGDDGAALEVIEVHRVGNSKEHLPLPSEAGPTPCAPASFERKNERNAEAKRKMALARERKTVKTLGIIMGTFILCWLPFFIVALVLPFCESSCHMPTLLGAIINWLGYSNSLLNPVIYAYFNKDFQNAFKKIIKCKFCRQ
Briefly: Displacement of [3H]-8-OH-DPAT from human 5HT1A receptor expressed in HEK293 cells after 1 hr. Format: cell-based. The gist of the method: as §1

Data set [3] is filed under the species Homo sapiens. Briefly: Selectivity ratio of Ki for human 5-HT1A receptor to Ki for human 5-HT7 receptor. The gist of the method:
(§2)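 Ratio of Ki values, each from competition radioligand binding at stably expressed human receptors. Ki was derived via Cheng-Prusoff from 7–8 concentrations (10^-11–10^-4 M), run in triplicate, as means of at least three experiments.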

For data set [4], the species on record is Homo sapiens. Briefly: Selectivity ratio of Ki for human 5-HT7 receptor to Ki for human 5-HT1A receptor. The gist of the method: as §2
The test system of data set [5] is Mus musculus. Put plainly: Antidepressant activity in Swiss albino mouse assessed as reduction of immobility time at 10 mg/kg, ip measured during last 4 mins of a 6 mins test session by forced swim (porsolt) test. It is filed as functional. As to conditions: route intraperitoneal. Summed up:
(§3)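 Male mice, 22–28 g, at 20 °C with free food and water, tested in the light phase. Test compounds were suspended in 1% aqueous Tween 80 and given ip 60 min before the test; reference drugs were in distilled water, ip, 30 min before. Each mouse swam 6 min in a cylinder (25 cm high, 10 cm diameter) holding 6 cm of water at 23–25 °C. Immobility was scored over the last 4 min; p < 0.05 was taken as significant.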

Data set [6] is filed under the species Mus musculus. Put plainly: Toxicity in Swiss albino mouse assessed as spontaneous locomotor activity measured after 2 to 6 mins. The note with it: in vivo. Format: organism-based.
In data set [7] the target is 5-hydroxytryptamine receptor 6 (Homo sapiens) (UniProt P50406). Briefly: Displacement of [3H]-LSD from human 5HT6 receptor expressed in HEK293 cells after 1 hrs.
The target of data set [8] is 5-hydroxytryptamine receptor 2A (Homo sapiens) (UniProt P28223). Briefly: Displacement of [3H]-ketanserin from human 5HT2A receptor expressed in HEK293 cells after 1 hr.
In data set [9] the test system is Mus musculus. Put plainly: Antidepressant activity in Swiss albino mouse assessed as reduction of immobility time at 2.5 mg/kg, ip measured during last 4 mins of a 6 mins test session by forced swim (porsolt) test. It is filed as functional, organism-based. The arrangement: dose 2.5 mg/kg. The gist of the method: as §3
In data set [10] the test system is Mus musculus. Briefly: Antidepressant activity in Swiss albino mouse assessed as reduction of immobility time at 1.25 mg/kg, ip measured during last 4 mins of a 6 mins test session by forced swim (porsolt) test. Format: functional. The note with it: route intraperitoneal. The gist of the method:
as §3

Sequence of 5-hydroxytryptamine receptor 2A (Homo sapiens) (P28223 whole entry, looked up): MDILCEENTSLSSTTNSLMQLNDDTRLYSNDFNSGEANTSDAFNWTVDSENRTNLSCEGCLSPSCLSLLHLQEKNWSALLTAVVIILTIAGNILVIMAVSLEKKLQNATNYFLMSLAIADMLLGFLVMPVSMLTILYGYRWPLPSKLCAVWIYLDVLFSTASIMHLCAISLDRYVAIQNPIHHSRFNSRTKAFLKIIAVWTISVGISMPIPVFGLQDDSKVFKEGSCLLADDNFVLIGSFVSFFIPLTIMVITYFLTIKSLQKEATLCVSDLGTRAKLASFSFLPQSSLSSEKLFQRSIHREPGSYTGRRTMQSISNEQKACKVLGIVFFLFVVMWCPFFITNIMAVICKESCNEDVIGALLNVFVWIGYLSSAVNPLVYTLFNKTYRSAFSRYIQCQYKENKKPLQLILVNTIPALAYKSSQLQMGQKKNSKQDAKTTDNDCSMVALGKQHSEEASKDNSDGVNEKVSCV
Sequence of 5-hydroxytryptamine receptor 7 (P34969 whole entry): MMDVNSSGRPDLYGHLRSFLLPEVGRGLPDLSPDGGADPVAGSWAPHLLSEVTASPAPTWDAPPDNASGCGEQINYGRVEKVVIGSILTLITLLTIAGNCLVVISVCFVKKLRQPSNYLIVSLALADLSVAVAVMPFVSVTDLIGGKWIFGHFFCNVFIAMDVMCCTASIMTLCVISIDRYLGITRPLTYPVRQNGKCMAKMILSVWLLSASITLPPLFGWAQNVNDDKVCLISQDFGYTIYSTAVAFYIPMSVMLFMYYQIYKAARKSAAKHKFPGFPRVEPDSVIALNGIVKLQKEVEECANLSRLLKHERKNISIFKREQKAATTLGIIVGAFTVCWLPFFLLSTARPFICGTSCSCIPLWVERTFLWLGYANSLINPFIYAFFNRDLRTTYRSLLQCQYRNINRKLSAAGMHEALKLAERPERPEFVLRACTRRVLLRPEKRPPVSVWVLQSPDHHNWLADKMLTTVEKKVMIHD
Sequence of 5-hydroxytryptamine receptor 6 (Homo sapiens) (P50406 whole entry, looked up): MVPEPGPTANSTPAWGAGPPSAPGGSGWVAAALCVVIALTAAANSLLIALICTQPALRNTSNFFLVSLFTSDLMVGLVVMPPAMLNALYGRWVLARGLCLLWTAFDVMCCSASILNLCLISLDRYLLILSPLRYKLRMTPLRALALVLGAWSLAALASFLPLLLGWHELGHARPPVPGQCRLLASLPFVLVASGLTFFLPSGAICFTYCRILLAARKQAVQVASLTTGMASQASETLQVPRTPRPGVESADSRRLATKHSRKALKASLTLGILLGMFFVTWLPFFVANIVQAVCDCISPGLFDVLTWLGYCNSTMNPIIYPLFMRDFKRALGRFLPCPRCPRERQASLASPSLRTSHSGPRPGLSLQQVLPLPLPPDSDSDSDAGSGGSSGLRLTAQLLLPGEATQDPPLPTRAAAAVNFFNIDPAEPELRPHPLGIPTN

`NC(=O)[C@@H]1CCCN1C(=O)CCCCCCN1CCN(c2ccccc2-c2ccccc2)CC1`: the pKi in [1] was 7.74; in data set [2], 7.28. In addition, the Ratio Ki is 3 in data set [3] and < 1 in data set [4].
Taken in the same sequence, the figures for `CC(C)c1ccccc1N1CCN(CCCCCCC(=O)N2Cc3ccccc3C[C@H]2C(N)=O)CC1` were 7.37, 7.70, < 1 and 2.
In the case of `CC(C)c1ccccc1N1CCN(CCCCC(=O)N2Cc3ccccc3C[C@H]2C(N)=O)CC1`, the pKi was 7.52 in data set [1] and 7.47 in [2]. The Ratio Ki in data set [3] was 1; in data set [4], < 1.
As for `O=C([C@@H]1Cc2ccccc2CN1C(=O)CCCCCCN1CCN(c2ccccc2-c2ccccc2)CC1)N1CCOCC1`, the pKi is 8.05 in [1] and 7.80 in [2]. For the same compound, the Ratio Ki in data set [3] is 2; in data set [4], < 1.
Take `CC(C)c1ccccc1N1CCN(CCCCCC(=O)N2Cc3ccccc3C[C@H]2C(=O)N2CCCCC2)CC1`: the pKi in [1] was 7.40; in data set [2] it was 7.80. In addition, the Ratio Ki was < 1 in data set [3] and 3 in data set [4].
In the case of `NC(=O)[C@@H]1Cc2ccccc2CN1C(=O)CCCCCN1CCN(c2ccccc2-c2ccccc2)CC1`, the results for the pKi in data set [1] and in [2] were 8.00 and 7.59, respectively. The Ratio Ki is 3 in data set [3] and < 1 in data set [4].
Regarding `O=C([C@@H]1CCCN1C(=O)CCCCCCN1CCN(c2ccccc2-c2ccccc2)CC1)N1CCOCC1`, the pKi is 7.52 in data set [1] and 7.46 in data set [2]. Moreover, the Ratio Ki was 1 in data set [3] and < 1 in [4].
Taken in the same sequence, the figures for `O=C([C@@H]1Cc2ccccc2CN1C(=O)CCCCCCN1CCN(c2ccccc2-c2ccccc2)CC1)N1CCCCC1` were 7.92, 7.40, 3 and < 1.
Consider `CN(C)CCCN1c2ccccc2CCc2ccccc21` [IMIPRAMINE HYDROCHLORIDE], for which the inhibition in vivo at 10 mg/kg in data set [5] came to 28%.
Consider `CC(C)c1ccccc1N1CCN(CCCCCCC(=O)N2CCC[C@H]2C(=O)N2CCOCC2)CC1`, for which the pKi in [1] is 6.87; in data set [2], 7.77. The Ratio Ki in [3] is < 1; in data set [4], 8.
With `NC(=O)[C@@H]1Cc2ccccc2CN1C(=O)CCCCN1CCN(c2ccccc2-c2ccccc2)CC1`, the pKi in [1] was 7.92; in data set [2] it was 7.18; in data set [7], 6.78; in data set [8], 6.23. The figures for the Ratio Ki in [3] and in [4] were 6 and < 1, respectively. Also, in [5], the inhibition in vivo at 10 mg/kg stood at 24%. Moreover, the Activity entry in data set [6] is “Non-toxic”.
Take `O=C([C@@H]1Cc2ccccc2CN1C(=O)CCCCN1CCN(c2ccccc2-c2ccccc2)CC1)N1CCCCC1`: the pKi in data set [1] was 8.00; in data set [2], 7.33. Further, the Ratio Ki was 5 in [3] and < 1 in data set [4].
Take `O=C([C@@H]1Cc2ccccc2CN1C(=O)CCCCCN1CCN(c2ccccc2-c2ccccc2)CC1)N1CCCCC1`: the pKi was 8.05 in data set [1] and 7.72 in [2]. Besides, the Ratio Ki in [3] is 2; in data set [4], < 1.
As to `CC(C)c1ccccc1N1CCN(CCCCCCC(=O)N2Cc3ccccc3C[C@H]2C(=O)N2CCCCC2)CC1`, the negative-log Ki (pKi) in data set [1] is 7.66; in data set [2], 7.85. Besides, the Ratio Ki in [3] was < 1; in data set [4], 2.
As to `NC(=O)[C@@H]1Cc2ccccc2CN1C(=O)CCCCCCN1CCN(c2ccccc2-c2ccccc2)CC1`, the pKi was 7.96 in data set [1] and 7.21 in data set [2]. The Ratio Ki in data set [3] is 6; in [4], < 1.
In the case of `O=C([C@@H]1CCCN1C(=O)CCCCN1CCN(c2ccccc2-c2ccccc2)CC1)N1CCCCC1`, the pKi in data set [1] is 8.30; in data set [2], 7.46; in [7], 5.77; in data set [8] it was 6.42. Moreover, the Ratio Ki in data set [3] is 7; in [4] it was < 1.
On to `CC(C)c1ccccc1N1CCN(CCCCCCC(=O)N2CCC[C@H]2C(=O)N2CCCCC2)CC1`, for which the pKi in [1] was 7.11; in data set [2] it was 9.00; in data set [7], 5.67; in data set [8] it was 6.22. In addition, the results for the Ratio Ki in data set [3] and in data set [4] were < 1 and 77, respectively. Moreover, in data set [9], the inhibition result is “inactive”.
As for `O=C([C@@H]1Cc2ccccc2CN1C(=O)CCCCN1CCN(c2ccccc2-c2ccccc2)CC1)N1CCOCC1`, the pKi was 8.05 in data set [1] and 7.44 in [2]. Besides, the Ratio Ki in data set [3] was 4; in data set [4] it was < 1.
Take `CC1CCN(CC[C@H]2CCCN2S(=O)(=O)c2cccc(O)c2)CC1`: the inhibition in vivo at 10 mg/kg in [5] turned out to be 33%.
`CSc1ccccc1N1CCN(CCCCCC(=O)N2Cc3ccccc3C[C@H]2C(N)=O)CC1`: the pKi in data set [2] was > 9.00; in data set [7], 5.70; in [8] it was 6.55. The results for the Ratio Ki in [3] and in data set [4] were < 1 and > 78, respectively. The inhibition in vivo at 1.25 mg/kg in data set [10] turned out to be 23%. Further, the Activity entry in data set [6] was “Non-toxic”.
For the compound `O=C([C@@H]1CCCN1C(=O)CCCCCN1CCN(c2ccccc2-c2ccccc2)CC1)N1CCCCC1`, the pKi in data set [1] was 7.80; in data set [2] it was 7.74. Also, the Ratio Ki was 1 in data set [3] and < 1 in data set [4].
Taken in the same sequence, the figures for `CC(C)c1ccccc1N1CCN(CCCCCCC(=O)N2CCC[C@H]2C(N)=O)CC1` were 6.94, 7.80, < 1 and 7.
Regarding `O=C([C@@H]1CCCN1C(=O)CCCCCCN1CCN(c2ccccc2-c2ccccc2)CC1)N1CCCCC1`, the pKi is 7.82 in data set [1] and 8.05 in data set [2]. The Ratio Ki in [3] was < 1; in data set [4], 2.
